# High-throughput results from PubChem.
# LMPTP inh = LMPTP (human) inhibition | inhibition, % at 20 µM | P24666 | 360,000 tested, 0.22% active | AID 651560 | recombinant LMPTP-A, OMFP fluorogenic substrate, fluorescence intensity;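 active = compounds that cut the enzyme signal by at least half of the control window in the single-dose screen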
#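 Material: LMPTP-A; amount: 0.625 nM enzyme; doses: single 20 µM dose; times: reaction 50 min, room temperature, dark; technique: fluorescence intensity of OMFP turnover product; benchmarks: no-enzyme and uninhibited controls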
# DNMT1 inh = DNMT1 (human) enzyme inhibition. DNMT1 molecular beacon, Hinp1I cleavage, fluorescence. 360,000 tested, 0.83% active. inhibition (reported as % activation of signal), % at 10 µM. P26358; in the data active = inhibition above about 50%
# Target sequence (P26358 504-1616 limits assumed): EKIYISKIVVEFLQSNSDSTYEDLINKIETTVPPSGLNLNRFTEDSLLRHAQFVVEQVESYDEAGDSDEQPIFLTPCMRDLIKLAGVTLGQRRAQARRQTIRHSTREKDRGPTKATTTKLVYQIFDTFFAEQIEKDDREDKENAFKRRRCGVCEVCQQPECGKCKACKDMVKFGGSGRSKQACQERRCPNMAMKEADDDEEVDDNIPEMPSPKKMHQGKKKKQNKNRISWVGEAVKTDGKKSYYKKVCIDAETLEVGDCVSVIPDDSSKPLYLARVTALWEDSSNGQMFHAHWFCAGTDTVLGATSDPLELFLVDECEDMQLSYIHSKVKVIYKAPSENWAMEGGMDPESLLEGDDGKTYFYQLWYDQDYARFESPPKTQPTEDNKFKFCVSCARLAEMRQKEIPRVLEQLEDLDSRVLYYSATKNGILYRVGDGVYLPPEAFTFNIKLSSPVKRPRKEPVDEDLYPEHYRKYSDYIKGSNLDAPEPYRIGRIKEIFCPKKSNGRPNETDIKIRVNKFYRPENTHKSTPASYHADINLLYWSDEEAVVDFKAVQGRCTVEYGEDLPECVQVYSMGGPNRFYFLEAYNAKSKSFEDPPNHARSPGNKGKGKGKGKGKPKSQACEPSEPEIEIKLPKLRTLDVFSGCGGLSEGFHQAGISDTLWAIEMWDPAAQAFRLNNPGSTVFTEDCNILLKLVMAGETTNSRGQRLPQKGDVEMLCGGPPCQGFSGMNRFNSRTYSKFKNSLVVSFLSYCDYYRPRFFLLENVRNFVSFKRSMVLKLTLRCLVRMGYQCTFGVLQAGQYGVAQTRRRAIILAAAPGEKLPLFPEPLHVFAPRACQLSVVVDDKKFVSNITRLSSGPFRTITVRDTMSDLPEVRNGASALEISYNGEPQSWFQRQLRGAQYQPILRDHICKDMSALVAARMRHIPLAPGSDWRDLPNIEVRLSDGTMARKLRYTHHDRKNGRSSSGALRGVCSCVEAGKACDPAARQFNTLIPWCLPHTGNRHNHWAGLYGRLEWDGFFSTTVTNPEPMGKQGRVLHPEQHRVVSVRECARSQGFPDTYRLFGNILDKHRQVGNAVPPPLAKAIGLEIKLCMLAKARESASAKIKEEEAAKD
# SUMO1-SIM PPI = SUMO1-SIM interaction modulation; P63165; SUMO1 binding to a labelled peptide, TR-FRET, 1 h; inhibition, % at 20 µM; 360,000 tested, 0.33% active; in the data active = inhibition above about 37%
# STEP inh = inhibitors of human striatal-enriched phosphatase STEP; P54829; recombinant STEP, OMFP fluorogenic substrate, fluorescence; inhibition, % at 20 µM; 360,000 tested, 0.25% active; AID 588621;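 active = inhibition at 20 µM, scaled per plate between control wells, above about 37%, limit read from the data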
#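 Assay system: isolated STEP enzyme / Timing: 20 min at room temperature, dark / Doses: 20 µM, 1% DMSO / Technique: fluorescence intensity, excitation 480 nm, emission 540 nm / Reagent: fluorogenic phosphatase substrate OMFP at 25 µM final / Measure: percent inhibition scaled to no-enzyme and uninhibited-enzyme controls, plate-pattern corrected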
# Scp-1 inhibitor = Scp-1 (human) phosphatase inhibition. inhibition, % at 20 µM. Q9GZU7. AID 493091. 340,000 tested, 0.88% active. Recombinant Scp1, phosphopeptide, malachite green phosphate absorbance;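 active = inhibition above about 50% at 20 µM, limit read from the data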
#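 assay system = SCP-1 phosphatase catalytic domain, residues 76-261 | buffer or medium = 50 mM Tris acetate pH 5.5, 0.005% Tween-20, 10 mM MgCl2 | incubation = enzyme reaction 45 min at room temperature, colour 5 min, stabilisation 30 min | signal = Phosphate-binding colour reagent, absorbance read at 630 nm | measure = % inhibition at 20 µM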
# UBC9 SUMO inh = SUMOylation inhibition; P63279; HTRF SUMOylation assay, SAE1/SAE2 + UBC9, in vitro; inhibition, % at 35 µM; 290,000 tested, 0.36% active; AID 2006; in the data active = inhibition above about 50%, passing the limit was not always enough; inconclusive = no clear call, values can overlap the other calls
# Scp1 confirm = Scp-1 (human) inhibition, single-dose confirmed; shares compounds with Scp-1 inhibitor; inhibition, % at 20 µM; 2,500 tested, 61% active; recombinant SCP-1 catalytic domain, phosphate release, malachite green absorbance
# Scp-1 MG ctr = colorimetric interference in Scp-1 counter-screen; shares compounds with Scp-1 inhibitor; Colorimetric interference counterscreen, malachite green absorbance 630 nm; apparent inhibition (interference), % at 20 µM; 2,500 tested, under 10 active;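 also: compounds added after enzyme reaction finished so only phosphate colour detection is probed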
# Scp-1 Tm shift = validation of human Scp-1 inhibitors by thermal shift binding | shares compounds with Scp-1 inhibitor | Recombinant SCP1, Sypro Orange thermal shift Tm | thermal shift relative to vanadate control, % at 40 µM | 1,500 tested, 25% active;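 active = substances whose mean melting-temperature shift, as a percentage of the reference inhibitor's shift, reaches about 5.3%, limit read from the data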
# Numbers stand for hits; 0 = inactive; ? = inconclusive; - = no result given; ! = not confirmed by another sample. Shown are actives, neighbours in structure and some others; about 1.9% of the full set was active somewhere.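 The calls were made as follows, unless noted: active = inhibition of at least 30% at 20 µM; inactive = the rest.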
SMILES,LMPTP inh,DNMT1 inh,SUMO1-SIM PPI,STEP inh,Scp-1 inhibitor,UBC9 SUMO inh,Scp1 confirm,Scp-1 MG ctr,others
COc1ccc(/C=C2\C(=O)NC(=S)N(C)C2=O)cc1C,0,94,72,95,100,0,70,0,Scp-1 Tm shift=0
C[N+]1(C)C2CCC1CC(OC(=O)c1c[nH]c3ccccc13)C2 (stereo not given),0,0,0,0,54,-,0,0,
CN1CCN(c2ccc([N+](=O)[O-])c3no[n+]([O-])c23)CC1,0,0,0,0,0,55,-,-,
CN(Cc1cccc(-c2ccncc2)c1)C(=O)Oc1ccccc1Cc1ccccc1,0,-,0,-,-,-,-,-,
C[N+]1(C)CCc2cc3c(cc2[C@H]1[C@@H]1OC(=O)c2c1ccc1c2OCO1)OCO3,0,0,0,0,99!,0,82,0,Scp-1 Tm shift=0
COCCCNC(=O)c1c(NC(=O)c2ccco2)n(Cc2ccccc2)c2nc3ccccc3nc12,0,0,0,0,0,98,-,-,
O=[N+]([O-])c1cccc(NP(=O)(N2CC2)N2CC2)c1,0,0,0,0,0,-,-,-,
COc1ccc(/C=C2/C(=O)NC(=O)N(Cc3ccco3)C2=O)cc1,-,-,-,-,-,0,-,-,
CC1(O)CCN2C(=O)CCc3cccc1c32 (stereo not given),0,0,0,0,0,-,-,-,
CN1CCN(c2ccc(/C=C3\C(=O)NC(=S)N(c4cccc(Br)c4)C3=O)o2)CC1,0,0,0,0,0,0,-,-,
O=C(NN=Cc1ccc(N(CCCl)CCCl)cc1)c1cccc([N+](=O)[O-])c1,0,0,0,0,93,-,72,0,Scp-1 Tm shift=0
CC(=O)O[C@H]1C[C@@H]2CC[C@@H]3[C@H](CC[C@]4(C)C(=O)CC[C@@H]34)[C@@]2(C)C[C@@H]1OC(C)=O,0,0,0,0,0,-,-,-,
C[C@]12CCC3[C@@H](CC[C@@H]4C[C@H](O)CC[C@]34C)[C@@H]1CCC2=O (stereo not given in full),0,0,0,0,0,-,-,-,
NC(=O)c1ccc(N=Cc2c(O)n(Cc3ccco3)c(=O)[nH]c2=O)cc1,0,62,99,0,87,0,67,0,Scp-1 Tm shift=0
CC/C(CC(c1ccccc1)c1c(O)c2ccccc2oc1=O)=N\NC(N)=S (stereo not given),0,0,0,0,56,0,46,0,Scp-1 Tm shift=0
Cc1c(P(=S)(c2ccccc2)c2ccccc2)[n+]2ccccc2n1C,0,0,0,0,68,0,0,0,
C=CC[N+]1(C)CC[C@]23c4c5ccc(O)c4O[C@H]2C(=O)CC[C@@]3(O)[C@H]1C5 (stereo not given in full),0,0,0,0,98,-,93,0,Scp-1 Tm shift=0
CC(C)OP(=O)(Oc1ccc(C(O)C(Cl)(Cl)Cl)cc1)OC(C)C (stereo not given),0,0,0,0,0,0,-,-,
Cn1cc[n+](C)c1P(=S)(c1ccccc1)c1ccccc1,0,0,0,0,0,0,-,-,
Nc1ccnn1C1CCNCC1,0,0,0,0,0,0,-,-,
O=c1[nH]c(O)c(/C=C2/C=CC(c3cc(Cl)ccc3Cl)=N2)c(=O)[nH]1,0,0,57,0,0,-,0,0,
C[C@]12CCC3C(CC[C@H]4C[C@@H](O)CC[C@]34C)[C@H]1C=CC2=O (stereo not given in full),0,0,0,0,56,-,0,0,
CCn1nc(-c2ccccc2)nc2c(=O)n(C)c(=O)nc1-2,0,0,0,0,0,104,-,-,
COc1ccc(CN2CCNCC2)c(OC)c1OC,0,0,0,0,99!,0,95,0,Scp-1 Tm shift=0
O=C(N/N=C/c1c(O)n(Cc2ccc(F)cc2)c(=O)[nH]c1=O)c1ccccc1,0,0,0,0,0,0,-,-,
SMILES,LMPTP inh,DNMT1 inh,SUMO1-SIM PPI,STEP inh,Scp-1 inhibitor,UBC9 SUMO inh,Scp1 confirm,Scp-1 MG ctr,others
CC(C)OC(=O)c1c(N)n(Cc2ccco2)c2nc3ccccc3nc12,0,0,0,0,0,-,-,-,
COc1c2c(cc3c1OCO3)CC[N+](C)=C2,0,0,0,0,0,0,-,-,
CN1CCC2(CC1)c1ccccc1-c1ccccc12,0,0,0,0,0,-,-,-,
CC(C)N1C(=O)CC2(CC[N+](C)(CCOC(=O)C(O)(c3ccccc3)c3ccccc3)CC2)C1=O (stereo not given),0,0,0,0,70,0,102,0,Scp-1 Tm shift=0
O=C1C(=O)c2ccccc2-c2ccccc21,51,105,0,36,0,100,-,-,
CNC(=O)OCc1n(C)cc[n+]1C,0,0,0,0,55,0,0,0,
CN1CCN2c3ccc(N)cc3CC3(C(=O)NC(=O)NC3=O)C2C1 (stereo not given),0,0,0,0,0,79,-,-,
COc1ccc(Cc2c(O)[nH]c(=S)[nH]c2=O)cc1,0,0,0,0,53,0,0,0,
COc1ccc(-n2nnnc2C(c2cccs2)N2CCC3(CC2)C(=O)NCN3c2ccccc2)cc1 (stereo not given),0,0,0,0,-,-,-,-,
CCN(CCCl)c1cc(CN(C)C)cc(NC(=O)c2ccc(C(=O)Nc3cc(CN(C)C)cc(N(CC)CCCl)c3)cc2)c1,0,0,0,0,0,-,-,-,
CC[N+](C)(CC)CCCOC(=O)C(O)(c1ccccc1)C1CCCCC1 (stereo not given),0,0,0,0,102,0,79,0,Scp-1 Tm shift=0
CCOC(=O)[C@]1(C#N)[C@@H]2C=CC(C(C)=O)=CN2[C@@H](C(N)=O)[C@@H]1c1ccsc1,0,0,67,0,0,0,-,-,
O=C(COC(=O)Cc1ccccc1)Nc1nnc(-c2ccccc2)o1,0,0,0,0,0,-,-,-,
O=C(O)Cn1cc(C=C2C(=O)NC(=O)NC2=O)c2ccccc21,0,0,0,0,0,0,-,-,
COC(=O)C1=C(c2ccc(OCc3ccccc3)cc2)C[C@@H]2CC[C@H]1N2C(=O)NCc1ccc([N+](=O)[O-])cc1,0,0,0,0,68,-,0,0,
CCOc1ccc(N=C2SCCCN2C)cc1,0,0,0,0,103,0,86,0,Scp-1 Tm shift=0
CC1CCCCN1Cc1c[nH]c2ccccc12 (stereo not given),0,0,0,0,0,0,-,-,
CC(Cc1ccccc1)NC(=O)Cc1ccc([N+](=O)[O-])cc1 (stereo not given),0,0,0,0,0,0,-,-,
